Screens from PubChem BioAssay.
Most compounds without a hit are left out; they make up all but 1.3% or so of the library.
TMEM16A act = TMEM16A chloride channel activators or potentiators, primary screen, cell-based, HTS; actives 0.3% (n = 340,000); AID 623877, 2012; HEK293 TMEM16A/YFP-H148Q/I152L, iodide quench fluorescence; active compounds read low; B-score at 10 µM; Anoctamin-1 (Mus musculus), Q8BHY3;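 active = fluorescence-ratio B-score plate-corrected deviation score at least 3 library SD below zero, with starting fluorescence score within 5 deviations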;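 note: channel opened by trigger with iodide after compound preincubation; score built on the fluorescence ratio of max minus min over baseline; more negative score means more quench and so TMEM16A activation or potentiation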
DAGLB inhibitor = DAGLB lipase inhibitors, primary screen, biochemical, fluorescence, HTS; Diacylglycerol lipase-beta (Homo sapiens), Q8NCG7; HEK293T DAGLB membrane lysate, EnzChek fluorogenic substrate; AID 504411, 2011; actives 0.059% (n = 340,000); inhibition, % at 5.17 µM; in the data active = inhibition above about 34%;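 note: 0% = enzyme with vehicle and 100% = wells lacking enzyme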
Target sequence (Q8NCG7 whole entry, looked up): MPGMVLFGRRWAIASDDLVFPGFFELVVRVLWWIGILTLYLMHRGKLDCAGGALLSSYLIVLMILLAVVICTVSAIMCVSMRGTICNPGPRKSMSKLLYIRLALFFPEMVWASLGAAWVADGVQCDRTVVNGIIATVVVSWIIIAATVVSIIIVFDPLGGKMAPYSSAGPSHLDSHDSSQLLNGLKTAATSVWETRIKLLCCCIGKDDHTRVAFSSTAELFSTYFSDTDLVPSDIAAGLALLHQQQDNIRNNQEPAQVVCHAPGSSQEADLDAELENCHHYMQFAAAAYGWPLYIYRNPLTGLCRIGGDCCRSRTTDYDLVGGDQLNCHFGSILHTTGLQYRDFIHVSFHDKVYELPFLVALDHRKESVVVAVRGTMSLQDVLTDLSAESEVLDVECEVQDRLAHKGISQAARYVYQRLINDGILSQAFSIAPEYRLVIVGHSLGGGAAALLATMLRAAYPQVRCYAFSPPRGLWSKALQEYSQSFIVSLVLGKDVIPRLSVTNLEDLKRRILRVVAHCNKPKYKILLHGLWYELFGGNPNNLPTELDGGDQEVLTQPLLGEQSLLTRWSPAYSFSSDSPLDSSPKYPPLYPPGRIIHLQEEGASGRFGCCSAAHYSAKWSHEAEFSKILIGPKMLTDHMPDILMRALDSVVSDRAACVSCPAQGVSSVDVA
TMEM16A inh = TMEM16A chloride channel inhibitors, primary screen, cell-based, HTS | Anoctamin-1 (Mus musculus), Q8BHY3 | HEK293 TMEM16A/YFP iodide influx fluorescence, ionomycin | normalized B-score (activity score, 25-100; higher = stronger inhibition) at 10 µM | actives 1.2% (n = 310,000) | AID 588511, 2011;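 active = ratio plate-corrected score three or more library SD toward inhibition, starting fluorescence score within five deviations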;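 note: score derived from kinetic fluorescence span divided by baseline fluorescence per well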
MT1-MMP act inh = blockers of MT1-MMP proenzyme processing, primary screen, HT1080 RFP-PRO-GFP cells, GFP/RFP fluorescence. Matrix metalloproteinase-14 (Homo sapiens), P50281. GFP/RFP ratio fluorescence, overnight; percent of plate control window, DMSO zero. actives 0.061% (n = 360,000). GFP/RFP ratio change, % at 20 µM;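 active = GFP/RFP ratio change of at least 30% with cell ATP level not reduced by more than half and red fluorescence within 50% of control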
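Assay system: HT1080 RFP-PRO-GFP cells. Benchmarks: DMSO vehicle wells and RFP-L50D-GFP reporter cell wells. Times: overnight cell settling, then overnight compound exposure, 37 °C, 5% CO2. Compound: 20 µM single dose, 1% DMSO. Read-out basis: GFP/RFP fluorescence ratio.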
The depositor's hits bear a star; i = inactive; · = not tested or not shown.

SMILES | TMEM16A act | DAGLB inhibitor | TMEM16A inh | MT1-MMP act inh
O=C(NCCc1ccccc1)c1ccc2c(=O)[nH]c3c(C(=O)NCC4CCCO4)sc(=S)n3c2c1 (stereo not given) | i | 14 | i | 1
CCOc1ccc(-c2nnn(CC(=O)NCc3ccc(F)cc3)n2)cc1OCC | i | -2 | i | 3
COC(=O)[C@]12CCCCC=C1N(Cc1ccc(Cl)cc1Cl)C(=O)[C@H](CC(=O)N1CCSCC1)C2 | · | · | · | -10
COc1ccc(-c2nnc3sc(CN4C(=O)c5ccccc5C4=O)nn23)cc1 | i | -2 | i | 4
C[C@@H]1CN([C@@H](C)CO)C(=O)CCCn2nncc2CO[C@H]1CN(C)C(=O)c1ccc2ccn(C)c2c1 | · | -1 | · | 4
NS(=O)(=O)c1ccc(N2CCCC2=O)c([N+](=O)[O-])c1 | -4.9* | 2 | i | -7
COc1cc(S(=O)(=O)NCC2OCCc3ccccc32)ccc1-n1cnnn1 (stereo not given) | i | 1 | i | 3
COC(=O)C(C)Oc1cc(C)ccc1COc1ccc(-n2nc(C)n(C(F)F)c2=O)cc1 (stereo not given) | i | -12 | i | 5
O=C(Cc1ccccc1)NN1C(=O)C2C3C=CC(C3)C2C1=O (stereo not given) | -38* | 0 | i | 0
CCn1c(=NC(=O)CS(=O)(=O)c2ccc(C)cc2)sc2cccc(OC)c21 | i | -6 | 100* | -3
CC1=C([N+](=O)[O-])C(c2cccc(Br)c2)C2=C(N1)c1ccccc1C2=O (stereo not given) | i | 11 | 100* | 3
NS(=O)(=O)c1ccc(-c2cccc(/C=C3\SC(=O)NC3=O)c2)cc1 | -4.9* | 6 | i | -4
CN(C)S(=O)(=O)c1cccc(NC(=O)CNc2cccc(S(=O)(=O)N3CCCCC3)c2)c1 | · | -5 | · | 1
COc1ccc(C2=NCC(CSc3nccc(=O)[nH]3)S2)cc1 (stereo not given) | i | 0 | i | -1
CC(C)C[C@H](NC(=O)c1nc[nH]c1C(=O)NCC(=O)OCc1ccccc1)C(=O)OC(C)(C)C | -15* | -3 | i | -4
Cc1ccc(NC(=S)Nc2ccc(Cl)c(Cl)c2)c(OC(F)F)c1 | i | -5 | 100* | 2
C[C@H]1CN=C(Nc2ccccc2)N1CC1CCCCCC1 | -6.7* | 1 | i | 3
Cc1ccc(Cl)cc1NC(=O)CSc1sc2c(O)cc(=O)[nH]c2c1C#N | -4.9* | 6 | i | -3
O=C(c1[nH]c(C(F)(F)F)nc1-c1ccccc1)N1CCN(c2cccc(C(F)(F)F)n2)CC1 | · | · | · | 9
O=C(c1ccccc1)c1c2c(cc3sc4ccccc4[n+]13)-c1cccc3cccc-2c13 | i | 5 | 100* | -29
C=CCN1C(=O)c2cccc3c(N4CCCCC4)ccc(c23)C1=O | i | -9 | i | -138
CCCN(CC(=O)Nc1ccccc1OC)C(=O)c1ccc(S(=O)(=O)NCc2ccco2)cc1 | -45* | -3 | · | 2
CCNc1c(C(=O)O)ccc2c1C(=O)c1ccccc1C2=O | i | 4 | i | 16
Fc1ccc(-[n+]2nc(Nc3ccccc3)sc2-c2c(Cl)cccc2Cl)cc1 | i | 15 | i | 0
O=C(NC1=NC2CCCCC2N1)c1ccccc1 (stereo not given) | -6.6* | -1 | i | 6
SMILES | TMEM16A act | DAGLB inhibitor | TMEM16A inh | MT1-MMP act inh
O=C(O)C(C=C(Cl)Cl)N1CCOCC1 (stereo not given) | i | 0 | · | 0
O=C(CSc1ccccn1)N1CCN(c2ccccc2)CC1 | i | -3 | i | -1
CC(C)CN(CC(C)C)C(=O)Cc1coc2ccc3ccccc3c12 | i | -16 | 25* | -11
O=C(O)C(Cc1cccs1)c1cccs1 (stereo not given) | i | -1 | · | 2
COc1ccc(NC(=O)C2(C)CCCN(C(C)C)C2)cc1F (stereo not given) | · | · | · | -2
OC(c1cccnc1)c1nc(-c2cccc(F)c2)cs1 (stereo not given) | · | · | · | 1
CCOC(=O)N1N=C(CC)CC1(O)C(F)(F)F (stereo not given) | -11* | -1 | i | -7
COc1ccc([C@H]2CC(=O)C=C(c3ccc(-c4ccccc4)c(F)c3)C2)cc1OC | -6.2* | 0 | · | 0
CCCCCc1ccc(OCCCC[n+]2cccc(C)c2)c(CCCCC)c1 | i | 3 | 100* | -32
CC(C)Cc1csc(NC(=O)C(C)C)c1C(=O)O | i | 2 | i | -3
CN(Cc1ccccc1)C(=O)NC1CCCCC1 | i | 0 | i | 0
CCC(C)(C)NC(=O)COc1ccc(C(=O)c2ccccc2)cc1 | i | 0 | 25* | 2
CCOC(=O)C1=CC[C@H]2c3c(c4ccccc4n3C)C(=O)C1N2C(=O)OC(C)(C)C | i | -1 | · | 1
CC(c1ccc(Br)cc1)N1CC23C=CC(O2)C(C(=O)O)C3C1=O (stereo not given) | i | -1 | i | 0
O=C(c1ccc(-c2ccccc2)cc1)C1CCCN(C(=O)c2ccncc2)C1 (stereo not given) | i | -1 | i | -3
COc1ccc([C@H]2CC(=O)C=C(c3ccc4ccccc4c3)C2)cc1OC | i | -2 | · | 2
O=C(NCc1ccccc1CN1CCCC1)c1ccc(Cl)c(S(=O)(=O)N2CCCC2)c1 | i | 0 | · | 6
CN(Cc1cn(Cc2ccc(F)cc2)nn1)C1CN(Cc2cn(Cc3ccc(F)cc3)nn2)S(=O)(=O)C1 (stereo not given) | · | · | · | 4
CC(=O)c1ccccc1OCCOc1ccccc1C(C)=O | i | -4 | i | -1
Cc1ccc(NC(=O)CN2C(=O)S/C(=C/c3ccc(O)c([N+](=O)[O-])c3)C2=O)cc1C | i | 27 | · | 11
CCS(=O)(=O)n1nc(-c2ccc(Cl)cc2)nc1SCc1ccccc1 | · | · | 25* | ·
CCOC(=O)c1c(C)oc2cc(Br)c(OC(C)C(=O)OCC)cc12 (stereo not given) | i | -23 | 25* | -4
Cc1ccc(-c2nn(CC(=O)NCc3cc(-c4nn(C)c(=O)c5ccccc45)ccc3C)c(=O)c3ccccc23)cc1 | -7.8* | -4 | i | -58
O=C1C2CC=CCC2C(=O)N1c1ccc(NCCc2ccc(O)cc2)c([N+](=O)[O-])c1 (stereo not given) | i | 14 | 25* | 16
Cc1ccc(NC(=S)N(CCN2CCCCC2)Cc2ccco2)cc1Cl | -5.1* | -8 | i | 1
CCC(=O)N1c2ccc(S(=O)(=O)CCC(=O)Nc3ccc(OC)cc3OC)cc2CC1C (stereo not given) | -42* | -3 | i | -2
C/C(=N\NC(=O)C1CC1c1ccccc1)c1cccc([N+](=O)[O-])c1 (stereo not given) | i | -3 | 25* | 6
Cc1ccc(S(=O)(=O)NCc2ccc(C(=O)N3CCN(c4ccc([N+](=O)[O-])cc4)CC3)cc2)cc1 | i | 4 | i | -9
